Experimental data from ChEMBL document CHEMBL5104216, “Fragment-Sized Thiazoles in Fragment-Based Drug Discovery Campaigns: Friend or Foe?” (ACS Med Chem Lett, 2022).

Experiments:
[1] = molecular target: UDP-N-acetylglucosamine 1-carboxyvinyltransferase (Escherichia coli K-12) (UniProt P0A749); assay: Inhibition of recombinant Escherichia coli MurA assessed as residual activity at 500 uM using UDP-N-acetylglucosamine as substrate preincubated for 30 mins followed by substrate addition and measured by malachite green based colorimetric assay relative to control
Procedure, shortened: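 E. coli MurA at 500–625 μM with 30 min preincubation before substrate addition. Malachite green colorimetric read-out. Activity threshold was <50% residual activity.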

[2] = molecular target: UDP-N-acetylglucosamine 1-carboxyvinyltransferase (Escherichia coli K-12) (UniProt P0A749); assay: Inhibition of recombinant Escherichia coli MurA assessed as residual activity at 500 uM using UDP-N-acetylglucosamine as substrate and measured by malachite green based colorimetric assay relative to control
Procedure, shortened: (§1)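 Screened at 500–625 μM with malachite green colorimetric read-out. Activity threshold was <50% residual activity.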

[3] = molecular target: UDP-N-acetylglucosamine 1-carboxyvinyltransferase (Escherichia coli K-12) (UniProt P0A749); assay: Inhibition of recombinant Escherichia coli MurA assessed as residual activity at 500 uM using UDP-N-acetylglucosamine as substrate preincubated for 30 mins in presence of 1 mM DTT followed by substrate addition and measured by malachite green based colorimetric assay relative to control
[4] = molecular target: Replicase polyprotein 1ab (Severe acute respiratory syndrome coronavirus 2) (UniProt P0DTD1); assay: Inhibition of recombinant SARS-CoV-2 3CLpro expressed in Escherichia coli NiCo21(DE3) assessed as residual activity at 500 uM using DABCYL-KTSAVLQSGFRKME-EDANS as substrate preincubated for 30 mins followed by substrate addition and measured by FRET assay relative to control
Procedure, shortened: (§2)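 Kinetic fluorescence read-out of cleavage of a FRET substrate carrying a DABCYL–EDANS pair. Compounds were tested at 500–625 μM, and <50% residual activity was taken as the activity threshold. To exclude false positives, absorbance at the excitation and emission wavelengths and autofluorescence of the compounds were measured.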

[5] = molecular target: Replicase polyprotein 1ab (Severe acute respiratory syndrome coronavirus 2) (UniProt P0DTD1); assay: Inhibition of recombinant SARS-CoV-2 3CLpro expressed in Escherichia coli NiCo21(DE3) assessed as residual activity at 500 uM using DABCYL-KTSAVLQSGFRKME-EDANS as substrate preincubated for 30 mins in presence of 1mM DTT followed by substrate addition and measured by FRET assay relative to control; procedure, shortened: as §2
[6] = test system: Mycobacterium tuberculosis; assay: Inhibition of Mycobacterium tuberculosis MetAP1a assessed as residual activity at 625 uM using L-methionine 7-amido-4-methylcoumarin as fluorogenic substrate and measured by fluorescence based assay
Procedure, shortened: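 Kinetic fluorescence assay in which the enzyme hydrolyses L-methionine 7-amido-4-methylcoumarin to fluorescent 7-amino-4-methylcoumarin. Compounds were tested at 500–625 μM, and activity was called at <50% residual activity. Spectral interference was checked by measuring absorbance at the excitation and emission wavelengths and compound autofluorescence.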

[7] = molecular target: D-alanine--D-alanine ligase B (Escherichia coli K-12) (UniProt P07862); assay: Inhibition of recombinant Escherichia coli DdlB assessed as residual activity at 500 uM using D-alanine as substrate incubated for 20 mins and measured by malachite green based colorimetric assay relative to control; procedure, shortened: as §1
[8] = Redox activity of compound assessed as redox index at 100 uM measured by HRP-PR assay; assay type: physicochemical
Procedure, shortened: (§3)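 H2O2 from redox cycling, with or without DTT, detected with horseradish peroxidase-phenol red (HRP-PR).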

[9] = Redox activity of compound assessed as redox index at 100 uM in presence of 1 mM DTT measured by HRP-PR assay; assay type: physicochemical; procedure, shortened: as §3
[10] = Redox activity of compound assessed as redox index at 100 uM measured by H2DCFDA assay; assay type: physicochemical
Procedure, shortened: (§4)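 Reactive oxygen species, with or without the reducing agent TCEP, detected with the fluorescent probe H2DCFDA. Compound spectral interference (autofluorescence) checked under the assay conditions.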

[11] = Redox activity of compound assessed as redox index at 100 uM in presence of 100 uM TCEP measured by H2DCFDA assay; assay type: physicochemical; procedure, shortened: as §4
[12] = Redox activity of compound assessed as redox index at 10 uM measured by resazurin assay; assay type: physicochemical
Procedure, shortened: (§5)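 Free radicals formed by redox cycling with DTT detected with resazurin by fluorimetric read-out. Spectral interference checked.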

[13] = Redox activity of compound assessed as redox index at 1 uM measured by resazurin assay; assay type: physicochemical; procedure, shortened: as §5
[14] = Thiol reactivity of compound at 100 uM measured by DTNB assay; assay type: physicochemical
[15] = Thiol reactivity of compound measured by TNB2- assay; assay type: physicochemical
Procedure, shortened: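 Reactivity toward the thiol surrogate TNB2– in a nonproteinaceous setting without TCEP. Reversibility tested by adding TCEP and checking that absorbance was restored.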

[16] = Aqueous stability of the compound at pH 7.4 measured after 60 mins by spectrophotometric analysis; assay type: physicochemical; details: buffer, pH 7.4, 1 h
Procedure, shortened: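 Followed by spectrophotometry as changes in the compound absorption spectrum over time in 50 mM Tris-HCl pH 7.4, 0.5 mM EDTA, read after 60 min in 96-well microplate format. Compounds with low absorbance were not evaluated.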

Sequence of UDP-N-acetylglucosamine 1-carboxyvinyltransferase (Escherichia coli K-12) (P0A749 whole entry): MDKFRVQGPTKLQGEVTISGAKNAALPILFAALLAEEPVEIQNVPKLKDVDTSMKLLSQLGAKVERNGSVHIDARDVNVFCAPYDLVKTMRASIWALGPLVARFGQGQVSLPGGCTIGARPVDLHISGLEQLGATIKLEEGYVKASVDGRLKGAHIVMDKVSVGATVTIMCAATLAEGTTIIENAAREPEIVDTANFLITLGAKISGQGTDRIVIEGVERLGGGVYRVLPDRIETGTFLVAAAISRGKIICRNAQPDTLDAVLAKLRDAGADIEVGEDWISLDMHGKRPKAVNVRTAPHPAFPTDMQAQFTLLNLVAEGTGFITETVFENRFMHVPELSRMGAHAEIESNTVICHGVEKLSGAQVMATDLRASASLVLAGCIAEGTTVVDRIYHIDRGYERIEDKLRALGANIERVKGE

Row | Compound | Activity [1] | Activity [2] | Activity [3] | Activity [4] | Activity [5] | Activity [6] | Activity [7] | Activity_index [8] | Activity_index [9] | Activity_index [10] | Activity_index [11] | Activity_index [12] | Activity_index [13] | Activity [14] | Activity [15] | Stability [16]
1 | Cc1nc(CCl)cs1 | 48.4% | 89.6% | 112% | 96.8% | 90.9% | 124% | 100% | 1 | 1 | 1 | 0.8 | 0.9 | 0.9 | Active | Active | 
2 | CCOC(=O)c1csc(N)n1 | 9% | 18.6% | 105% | 18.9% | 76.3% | 93.7% | 89% | 0.8 | 1 | 1.1 | 0.7 | 1 | 0.9 |  | Active | Stable
3 | Nc1ncc(Br)s1 | 9% | 21.1% | 100% | 42.5% | 79.4% | 156% | 91% | 1 | 1 | 1.6 | 1.5 | 1.1 | 0.9 |  | Active | Stable
4 | CCOC(=O)c1sc(Br)nc1C | 9.1% | 19.5% | 103% | 91.6% | 85.8% | 115% | 93% | 1 | 1 | 1.3 | 1.3 | 0.9 | 0.9 |  | Active | Unstable
5 | O=S(=O)(Cc1ccccc1)Nc1nccs1 | 0% | 0% | 94% | 20% | 82.8% | 45.2% | 93% | 0.8 | 1 | 22.2 | 10.2 | 2 | 1 |  | Active | Stable
6 | N#Cc1cnc(Br)s1 | 94.3% | 96% | 100% | 101% | 75.5% | 128% | 94% | 1 | 1 | 1 | 0.8 | 1 | 0.9 |  | Active | Stable
7 | COC(=O)CC(=O)Nc1ncc(C#N)s1 | 5.8% | 29.7% | 112% | -4.7% | 86.3% | 92.6% | 88% | 1 | 1 | 0.9 | 1 | 1 | 0.9 |  | Active | Stable
8 | O=C(O)c1csc(Nc2cccc3ncccc23)n1 | 0% | 1.4% | 80.9% | 42.7% | 41.2% | 36.8% | 82% | 1 | 1 | 1.3 | 1.6 | 2.4 | 1 |  | Active | Stable
9 | N#Cc1cnc(NC(=O)C(=O)O)s1 | 90.6% | 112% | 114% | 104% | 97.6% | 150% | 105% | 1 | 1 | 0.9 | 0.7 | 0.9 | 0.9 |  | Active | Stable
10 | O=C(O)c1csc(-c2ccc(F)cc2)n1 | 12.8% | 58.7% | 90% | 82.6% | 88.1% | 141% | 94% | 0.8 | 1 | 1.1 | 0.8 | 0.9 | 0.9 |  | Active | Stable
11 | N#Cc1cnc(N)s1 | 6.1% | 18.9% | 102% | 1.1% | 74.1% | 90.8% | 91% | 1 | 1 | 1 | 0.8 | 1.2 | 0.9 |  | Active | Stable
12 | O=C(O)C(=O)Nc1ncc(Br)s1 | 1.2% | 11.3% | 112% | 62.2% | 82.8% | 28.9% | 94% | 1 | 1 | 1 | 1.2 | 0.9 | 0.9 |  | Active | Stable
13 | Cc1cnc(N)s1 | 85.2% | 95.2% | 94.6% | 88% | 79.8% | 118% | 92% | 1 | 1 | 1.3 | 1.3 | 0.9 | 1 |  | Active | Stable
14 | Brc1cnc(Br)s1 | 0% | 13.1% | 99% | 17.1% | 79.9% | 71.7% | 91% | 1 | 1 | 0.7 | 1 | 0.9 | 0.9 |  | Active | 
